Here are results for 23 molecules from ChEMBL document CHEMBL1145443, “Thiosemicarbazones of formyl benzoic acids as novel potent inhibitors of estrone sulfatase” (J Med Chem, 2007).

Data set [1] deals with T1, Steryl-sulfatase (Homo sapiens, UniProt P08842).
T1 sequence (P08842 whole entry): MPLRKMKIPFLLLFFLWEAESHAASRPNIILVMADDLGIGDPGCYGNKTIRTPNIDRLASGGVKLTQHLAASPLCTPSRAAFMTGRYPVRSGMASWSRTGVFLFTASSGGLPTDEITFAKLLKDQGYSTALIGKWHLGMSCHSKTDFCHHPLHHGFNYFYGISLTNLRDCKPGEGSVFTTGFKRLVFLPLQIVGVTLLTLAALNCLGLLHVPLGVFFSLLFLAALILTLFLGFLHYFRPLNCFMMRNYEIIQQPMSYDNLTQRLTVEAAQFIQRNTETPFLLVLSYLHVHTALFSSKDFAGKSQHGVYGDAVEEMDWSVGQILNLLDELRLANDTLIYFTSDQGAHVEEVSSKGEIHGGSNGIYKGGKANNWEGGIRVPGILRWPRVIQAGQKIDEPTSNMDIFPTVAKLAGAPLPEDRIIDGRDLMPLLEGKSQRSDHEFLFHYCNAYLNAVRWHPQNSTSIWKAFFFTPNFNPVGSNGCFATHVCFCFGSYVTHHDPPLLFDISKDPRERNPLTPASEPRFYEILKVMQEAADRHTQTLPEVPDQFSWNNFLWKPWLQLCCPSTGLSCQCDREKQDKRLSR
Kind of data set: (§1) Inhibition of Estrone sulfatase in human placental microsome. On the set-up: species or system Placenta.

Data set [2] can be described thus: Dissociation constant, pKa of the compound. It counts as physicochemical.
The test system of data set [3] is K562. Briefly: Growth inhibition of K562 cells. It counts as functional, cell-based. The following applies: Homo sapiens.
The species named for data set [4] is Gallus gallus. Briefly: Acute toxicity in chick embryo after 72 to 96 hrs by hen's fertile egg screening test. The following applies: chicken, in vivo. In kind it is organism-based. The procedure, abridged:
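Fifteen-day-old fertile hen's egg embryos received compound through the air cell. Deaths were scored 72-96 h after treatment, and an LD50 was derived in mg/kg.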

Data set [5] deals with HeLa. Kind of data set: Growth inhibition of HeLa cells. It counts as functional, cell-based. The following applies: Homo sapiens.
Data set [6] deals with T2, Steryl-sulfatase (Homo sapiens) (UniProt P08842).
T2 sequence (whole entry): T1 sequence (P08842 whole entry)
Described as §1. The following applies: Placenta.

The target of data set [7] is Estrone sulfatase (Homo sapiens). Briefly: Activity of Estrone sulfatase in human placental microsome. The following applies: Placenta.

The source made the active and inactive calls. The calls are words filed in the database; no cut-off is given here.

Regarding `CCCCNC(=S)N/N=C/c1cccc(C(=O)O)c1`, the IC50 in data set [1] was 58 µM. As to `O=C(O)c1ccccc1/C=N/NC(=S)Nc1ccccc1`, the IC50 in data set [1] was greater than 100 µM. Same read-out and setting: next, `CCCCCCNC(=S)N/N=C/c1cccc(C(=O)O)c1`: 12 µM. On to `O=C(O)c1ccccc1/C=N/NC(=S)NC1CCCCC1`, for which the pKa in data set [2] came to 6.4. Turning to `COc1c2c(c(O)c3c1C(=O)c1c(cc(O)c(C)c1O)C3=O)-c1c(cc(/C=N/NC(=S)NC3CCCCC3)c(C(=O)O)c1O)CC2` [MHL CYCLOHEXYLTHIOSEMICARBAZONE], the concentration for half-maximal inhibition (IC50) in data set [3] and in data set [5] was greater than 50 µg/mL in each case. Besides, in data set [4], the Activity was greater than 50 mg/kg. The molecule `O=C(N/N=C/c1cccc(C(=O)O)c1)NC1CCCCC1` came in with an IC50 in data set [1] greater than 100 µM. The same measure, in the same setting: for `COc1ccc(/C=N/NC(=S)NC2CCCCC2)c(C(=O)O)c1OC` the value was greater than 100 µM.

As for `O=C(O)c1cc(/C=N/NC(=S)NC2CCCCC2)ccc1O`, the pKa in data set [2] is 4.2. Further, the IC50 in data set [3] and in data set [5] was greater than 50 µg/mL throughout. The Activity in data set [4] was greater than 50 mg/kg.

Regarding `OB(O)c1ccccc1/C=N/NC(=S)NC1CCCCC1`, the pKa in data set [2] amounted to 7.7. This molecule also gave an IC50 in data set [1] greater than 100 µM.

For `O=C(O)c1cccc(/C=N/NC(=S)NC2CCCCC2)c1O`, the pKa in data set [2] was found to be 3.8. Moreover, the IC50 in data set [3] and in data set [5] was greater than 50 µg/mL in each case. Moreover, in data set [4], the Activity is greater than 50 mg/kg. Turning to `S=C(N/N=C/c1cccc(-c2nnn[nH]2)c1)NC1CCCCC1`, the pKa in data set [2] is 5.2. The molecule `O=C(O)c1ccc(O)c(/C=N/NC(=S)NC2CCCCC2)c1` yielded a pKa in data set [2] of 5.8. The IC50 in data set [3] and in data set [5] was greater than 50 µg/mL throughout. For the same molecule, the Activity in data set [4] is greater than 100 mg/kg. Turning to `CCCCNC(=S)N/N=C/c1ccccc1C(=O)O`, in data set [6], the outcome was inactive. As for `C/C(=N\NC(=S)NC1CCCCC1)c1ccccc1C(=O)O`, the IC50 in data set [1] is greater than 100 µM. Still for that read-out and setting: for `COc1cccc(/C=N/NC(=S)NC2CCCCC2)c1C(=O)O` the value was greater than 100 µM.

In data set [2], `O=C(O)c1cccc(/C=N/NC(=S)NC2CCCCC2)c1` showed a pKa of 5.4.

Consider `O=C(O)c1ccccc1/C=N/NC(=S)NC1CC1`, for which the half-maximal inhibitory concentration (IC50) in data set [1] was greater than 100 µM.

On to `Cc1ccc(/C=N/NC(=S)NC2CCCCC2)c(C(=O)O)c1O`, for which, in data set [2], the pKa was 4.3.

With `COc1c(C)ccc(/C=N/NC(=S)NC2CCCCC2)c1C(=O)O`, in data set [1], the IC50 is greater than 100 µM. As to `CCCCCCNC(=S)N/N=C/c1ccccc1C(=O)O`, in data set [6], the result was inactive. `Oc1cccc(/C=N/NC(=S)NC2CCCCC2)c1`: the pKa in data set [2] is 10.2.

In turn, `Oc1ccccc1/C=N/NC(=S)NC1CCCCC1` yielded a pKa in data set [2] of 9.8.

B1: Steryl-sulfatase (Homo sapiens), P08842 (protein)
chain: T1 sequence (P08842 whole entry)
In the case of B1, the Km in data set [7] was 27 µM.
